PREPL inhibitor – PREPL enzyme inhibitors, primary screen, biochemical, fluorescence polarization; Prolyl endopeptidase-like (Homo sapiens), Q4J6C6; recombinant PREPL, fluorescence polarization activity-based probe; inhibition, % at 5.96 µM; actives 0.68% (n = 320,000); AID 2751, 2010; in the data active = inhibition above about 43%;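 note: 0% = enzyme with DMSO and 100% = wells lacking enzyme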
UBC13 inh – UBC13 polyubiquitin chain formation inhibitors, primary screen, biochemical, TR-FRET, uHTS | inhibition, % at 20 µM | actives 0.47% (n = 330,000); in the data active = inhibition above about 45%, passing the limit was not always enough
Target sequence (P61088 whole entry, looked up): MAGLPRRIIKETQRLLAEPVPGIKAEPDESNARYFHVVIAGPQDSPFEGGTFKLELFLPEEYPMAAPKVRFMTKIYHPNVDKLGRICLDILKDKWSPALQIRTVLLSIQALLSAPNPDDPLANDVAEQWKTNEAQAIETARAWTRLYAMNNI
UCH37 DUB inh – inhibitors of human UCH37 deubiquitinase, primary screen, biochemical, Ub-AMC cleavage, fluorescence; purified proteasome/UCH37; AID 588478, 2011; inhibition, % (test concentration not listed); actives 0.33% (n = 330,000);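 active = mean inhibition over replicate wells above about 20%, limit read from the data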;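 note: 0% = compound-free wells with enzyme and 100% = wells lacking proteasome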
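System: Proteasome-associated human UCH37 deubiquitinase; Input: 0.15 nM proteasome in added enzyme buffer; Also added: Ub-AMC substrate from 1 µM stock; Incubation: 30 min compound-proteasome preincubation then 25 min substrate reaction, room temperature; Detection: fluorescence, ex 355 nm, em 460 nm; Read-out: % inhibition of Ub-AMC cleavage fluorescence; Benchmarks: no-proteasome and no-compound wells.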
Fh CTSL1 inh – Fasciola hepatica cathepsin L1 inhibitors, primary screen, counter-screen for PFM18AAP inhibitor project, biochemical, QFRET, fluorogenic peptide substrate | recombinant F. hepatica cathepsin L1, Z-Leu-Arg-MCA fluorescence | inhibition, % at 5.96 µM | actives 0.49% (n = 300,000);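 active = inhibition above the mean of all tested compounds plus 3 SD, set per screening campaign, cut at about 17% in these data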;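 note: 0% = plate median of test compound wells and 100% = 1 µM Z-Phe-Ala-diazomethylketone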
PP5 inh – PP5 phosphatase inhibitors, primary screen, biochemical, fluorescence; purified PP5c, OMFP substrate fluorescence; actives 0.18% (n = 320,000); inhibition, % at 6.7 µM;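 active = inhibition above the campaign's mean inhibition across all tested compounds plus 3 SD, cut at about 9.5% in these data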;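 note: 0% = DMSO only and 100% = 100 µM cantharidin control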
PP1 counter – PP1-alpha phosphatase inhibitors, primary screen, counter-screen for PP5 inhibitor project, biochemical, fluorescence, OMFP substrate, single point | inhibition, % at 6.7 µM | AID 2235, 2010 | actives 0.9% (n = 320,000) | purified PP1alpha | Serine/threonine-protein phosphatase PP1-alpha catalytic subunit (Homo sapiens), P62136;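 active = inhibition above the mean inhibition of all tested compounds plus 3 SD, computed separately for each screening campaign, cut at about 15% in these data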
Target sequence (P62136 whole entry, looked up): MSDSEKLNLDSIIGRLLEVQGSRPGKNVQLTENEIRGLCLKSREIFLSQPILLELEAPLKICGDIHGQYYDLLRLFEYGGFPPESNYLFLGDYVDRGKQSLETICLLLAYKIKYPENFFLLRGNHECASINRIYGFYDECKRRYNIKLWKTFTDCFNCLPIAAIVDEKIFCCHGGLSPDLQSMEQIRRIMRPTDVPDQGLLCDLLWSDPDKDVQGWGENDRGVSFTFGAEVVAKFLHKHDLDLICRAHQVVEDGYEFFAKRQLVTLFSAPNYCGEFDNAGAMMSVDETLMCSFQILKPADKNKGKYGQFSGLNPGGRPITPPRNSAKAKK
PP5 inh confirm – PP5 phosphatase inhibitors, confirmation, biochemical, fluorescence, human | shares compounds with PP5 inh | Purified PP5, fluorogenic phosphatase substrate | inhibition, % at 6.7 µM | actives 22% (n = 460) | AID 2331, 2010; in the data active = inhibition above about 9.5%
PP1 counter 3x – PP1 phosphatase inhibitors, counter-screen for PP5 inhibitor project, biochemical, fluorescence, triplicate | PP1 enzyme, fluorescent phosphatase substrate | inhibition, % at 6.7 µM | shares compounds with PP5 inh | actives 4% (n = 460) | AID 2355, 2010; in the data active = inhibition above about 16%
PP1 confirm – PP1 phosphatase inhibitors, confirmation, biochemical, fluorescence, OMFP substrate, triplicate. purified PP1alpha. actives 52% (n = 1,900). AID 2358, 2010. shares compounds with PP1 counter. inhibition, % at 6.7 µM;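 active = mean PP1 inhibition above a set limit taken from the earlier primary screen, cut at about 15% in these data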
PP5 counter – PP5 phosphatase inhibition by PP1 hits, confirmation, counter-screen for PP1 inhibitor project, biochemical, fluorescence, triplicate. AID 2360, 2010. actives 4% (n = 1,900). shares compounds with PP1 counter. purified PP5c, OMFP fluorescence. inhibition, % at 6.7 µM;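 active = mean PP5 inhibition over triplicate wells above about 9.5% taken from the earlier PP1 screen, limit read from the data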
Active calls of the source: *; . = no result shown. This is a sample that favours compounds with a hit; in the whole collection about 2.3% have one here.

SMILES	PREPL inhibitor	UBC13 inh	UCH37 DUB inh	Fh CTSL1 inh	PP5 inh	PP1 counter	others
Cc1[nH]n(-c2ccccc2)c(=O)c1C(c1ccc([N+](=O)[O-])cc1)c1c(C)[nH]n(-c2ccccc2)c1=O	10.1	-49.4	12.7	-4.8	9.9*	-1.0	PP5 inh confirm=16.1*;PP1 counter 3x=9.5
CC(C)N1CC=C(c2c[nH]c3ccccc23)CC1	-27.7	-20.6	3.3	-1.3	1.8	-1.3
COc1ccc(OCC(=O)N2CCN(C/C=C/c3ccccc3)CC2)cc1	13.2	2.8	3.8	16.7*	2.2	-4.5
O=C(c1cc(C(=O)NCc2ccccc2)c(=O)n(Cc2ccccc2)c1)c1cc(Cl)ccc1O	4.8	-26.0	-0.5	7.8	3.5	18.3*	PP1 confirm=16.3*;PP5 counter=0.8
O=C1CN=C(c2ccccc2)c2cc(Br)ccc2N1Cc1cc(=O)n2ccccc2n1	50.1*	-4.0	-1.5	5.4	0.9	0.1
COC(=O)C1=C(c2ccc(F)cc2F)C[C@@H]2CC[C@H]1N2C(=O)N1CCCCC1	5.8	4.4	21.3*	.	0.5	-0.2
CNC(=O)Oc1ccc2c(c1)C(=O)c1ccccc1CO2	-8.5	15.8	-2.9	21.2*	1.8	-0.8
CCOC(=O)c1ccc(NC(=O)C2C3C=CC(O3)C2C(=O)O)cc1 (configuration not stated)	-3.8	-4.4	.	0.5	27.9*	8.2	PP5 inh confirm=-2.8;PP1 counter 3x=2.5
Cc1ccc(NC(=O)CCSc2ccccc2)c(C)c1	0.6	-0.3	1.3	-0.7	-0.7	-4.5
O=C(NCc1ccccc1)c1cccn(Cc2ccccc2)c1=O	7.2	15.9	-45.6	2.8	0.7	0.0
C/C=C(\C)C(=O)OC1C(C)=C2C(C1OC(=O)CCCCC)C(C)(OC(C)=O)CC(OC(=O)CCC)C1(O)C2OC(=O)C1(C)O (configuration not stated)	20.6	22.9	.	8.5	11.4*	6.1	PP5 inh confirm=11.4*;PP1 counter 3x=11.3
O=C1CN=C(c2ccccc2)c2ccccc2N1Cc1ccc(C(F)(F)F)cc1	16.8	5.7	1.1	3.6	12.8*	-0.8	PP5 inh confirm=-0.8;PP1 counter 3x=0.4
Cc1ccc(CN2CCN(CC(=O)N3CCC4(CC3)OCCO4)C2=O)cc1	7.0	-7.5	-0.5	1.0	-5.0	-7.9
COC(=O)[C@]1(C)C[C@H]1[C@H](NP(=O)(c1ccccc1)c1ccccc1)c1ccccc1	-2.7	-5.8	0.3	-1.4	5.3	-0.1
CN1CCc2c([nH]c3ccccc23)C1	11.1	-30.6	1.7	-3.1	4.7	-6.6
O=[N+]([O-])c1ccc(C(c2ccc([N+](=O)[O-])cc2)c2ccc([N+](=O)[O-])cc2)cc1	.	.	-0.1	.	.	.
CCCCC(=NO)c1c(C)[nH]c2ccccc12	.	.	-0.6	.	.	.
CC12CC[C@H]3[C@@H](CCC4(O)C[C@H](O)CCC34C=NNC(=O)Cc3ccccc3)C1(O)CCC2C1=CC(=O)OC1 (some centres not stated)	.	.	4.1	.	.	.
O=c1c2ccccc2[nH]c(=S)n1-c1ccc(Br)cc1	-0.1	16.7	1.4	14.7	-6.2	19.7*
CCOC(=O)c1ccc(-[n+]2c(-c3ccccc3)cc(-c3ccccc3)cc2-c2ccccc2)cc1	8.2	22.4	2.7	1.4	1.1	7.0

Source: PubChem
